Test results reported in publication PMC7049346 (Haematologica, 2019).

Experiments:
[1] = target: PDE1A3 (Homo sapiens, UniProt P54750); assay: PDE enzyme inhibition, radiometric assay; assay type: biochemical
Procedure, shortened: (§1)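 Recombinant human PDE enzymes (33 in the panel) were incubated in vitro with increasing concentrations of the test compound. Enzyme activity was measured radiometrically and IC50 values derived.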

[2] = target: PDE1B (Homo sapiens, UniProt Q01064); assay: PDE enzyme inhibition, radiometric assay; assay type: biochemical
Procedure, shortened: as §1

[3] = target: PDE1C (Homo sapiens, UniProt Q14123); assay: PDE enzyme inhibition, radiometric assay; assay type: biochemical
Procedure, shortened: as §1

[4] = target: PDE2A3 (Homo sapiens, UniProt O00408); assay: PDE enzyme inhibition, radiometric assay; assay type: biochemical
Procedure, shortened: as §1

[5] = target: PDE3A (Homo sapiens, UniProt Q14432); assay: PDE enzyme inhibition, radiometric assay; assay type: biochemical
Procedure, shortened: as §1

[6] = target: PDE3B (Homo sapiens, UniProt Q13370); assay: PDE enzyme inhibition, radiometric assay; assay type: biochemical
Procedure, shortened: as §1

[7] = target: PDE4A1 (Homo sapiens, UniProt P27815); assay: PDE enzyme inhibition, radiometric assay; assay type: biochemical
Procedure, shortened: as §1

[8] = target: PDE4B1 (Homo sapiens, UniProt Q07343); assay: PDE enzyme inhibition, radiometric assay; assay type: biochemical
Procedure, shortened: as §1

[9] = target: PDE4B3 (Homo sapiens, UniProt Q07343); assay: PDE enzyme inhibition, radiometric assay; assay type: biochemical
Procedure, shortened: as §1

[10] = target: PDE4C2 (Homo sapiens, UniProt Q08493); assay: PDE enzyme inhibition, radiometric assay; assay type: biochemical
Procedure, shortened: as §1

[11] = target: PDE4D1 (Homo sapiens, UniProt Q08499); assay: PDE enzyme inhibition, radiometric assay; assay type: biochemical
Procedure, shortened: as §1

[12] = target: PDE4D2 (Homo sapiens, UniProt Q08499); assay: PDE enzyme inhibition, radiometric assay; assay type: biochemical
Procedure, shortened: as §1

[13] = target: PDE4D5 (Homo sapiens, UniProt Q08499); assay: PDE enzyme inhibition, radiometric assay; assay type: biochemical
Procedure, shortened: as §1

[14] = target: PDE4D7 (Homo sapiens, UniProt Q08499); assay: PDE enzyme inhibition, radiometric assay; assay type: biochemical
Procedure, shortened: as §1

[15] = target: PDE5A2 (Homo sapiens, UniProt O76074); assay: PDE enzyme inhibition, radiometric assay; assay type: biochemical
Procedure, shortened: as §1

[16] = target: PDE5A3 (Homo sapiens, UniProt O76074); assay: PDE enzyme inhibition, radiometric assay; assay type: biochemical
Procedure, shortened: as §1

[17] = target: PDE6C (Homo sapiens, UniProt P51160); assay: PDE enzyme inhibition, radiometric assay; assay type: biochemical
Procedure, shortened: as §1

[18] = target: PDE7A (Homo sapiens, UniProt Q13946); assay: PDE enzyme inhibition, radiometric assay; assay type: biochemical
Procedure, shortened: as §1

[19] = target: PDE7B (Homo sapiens, UniProt Q9NP56); assay: PDE enzyme inhibition, radiometric assay; assay type: biochemical
Procedure, shortened: as §1

[20] = target: PDE8A1 (Homo sapiens, UniProt O60658); assay: PDE enzyme inhibition, radiometric assay; assay type: biochemical
Procedure, shortened: as §1

[21] = target: PDE8B (Homo sapiens, UniProt O95263); assay: PDE enzyme inhibition, radiometric assay; assay type: biochemical
Procedure, shortened: as §1

[22] = target: PDE9A2 (Homo sapiens, UniProt O76083); assay: PDE enzyme inhibition, radiometric assay; assay type: biochemical; settings: IC50, recombinant human PDE9A2
Procedure, shortened: as §1

[23] = target: PDE10A2 (Homo sapiens, UniProt Q9Y233); assay: PDE enzyme inhibition, radiometric assay; assay type: biochemical
Procedure, shortened: as §1

[24] = target: PDE11A1 (Homo sapiens, UniProt Q9HCR9); assay: PDE enzyme inhibition, radiometric assay; assay type: biochemical
Procedure, shortened: as §1

[25] = test system: K562 cells; assay: cGMP induction in K562 cells; assay type: cell-based, human; settings: 6 h
Procedure, shortened: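 Actively growing K562 cells were treated for 6 h with increasing concentrations of the test compound or hydroxyurea. cGMP was measured by non-radioactive enzyme immunoassay using the acetylation protocol, and protein by BCA assay. Data are means±Standard Errors.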

[26] = test system: K562 cells; assay: HbF induction in K562 cells; assay type: cell-based, human; settings: 72 h
[27] = test system: HbSS-Townes mice; assay: Townes SCD model, 30 days daily oral dosing; assay type: in vivo; settings: 30 days
[28] = test system: HbSS-Townes mice; assay: HbSS-Townes vaso-occlusive crisis model; assay type: in vivo
[29] = test system: erythroid cells from CD34+ progenitors of SCD patients; assay: HbF induction in SCD patient-derived erythroblasts; assay type: cell-based, human; settings: 10 μM IMR-687, five days, n=9, P<0.01
Procedure, shortened: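 CD34⁺ progenitors came from the blood or bone marrow of nine SCD donors. Cells grew seven days with 15% BIT 9500, 2 mM L-glutamine, IL-3 (10 ng/mL), IL-6 and SCF (100 ng/mL). CD36⁺ cells were then isolated and grown five days with SCF, IL-3 and EPO (2 UI/mL) plus DMSO, 30 μM hydroxyurea or 10 μM test compound. HbF⁺ cells (%) and HbF MFI were read by PE-anti-HbF FACS, gated LiveDead⁻/GPA⁺/Band3⁺.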

[30] = Brain and plasma exposure in mice; assay type: in vivo, C57Bl/6J mice
[31] = test system: rats; assay: Long-term toxicology study in normal rats; assay type: in vivo; settings: data not shown
[32] = test system: dogs; assay: Long-term toxicology study in dogs; assay type: in vivo
[33] = Genotoxicity

Chain of PDE7B (Q9NP56 whole entry): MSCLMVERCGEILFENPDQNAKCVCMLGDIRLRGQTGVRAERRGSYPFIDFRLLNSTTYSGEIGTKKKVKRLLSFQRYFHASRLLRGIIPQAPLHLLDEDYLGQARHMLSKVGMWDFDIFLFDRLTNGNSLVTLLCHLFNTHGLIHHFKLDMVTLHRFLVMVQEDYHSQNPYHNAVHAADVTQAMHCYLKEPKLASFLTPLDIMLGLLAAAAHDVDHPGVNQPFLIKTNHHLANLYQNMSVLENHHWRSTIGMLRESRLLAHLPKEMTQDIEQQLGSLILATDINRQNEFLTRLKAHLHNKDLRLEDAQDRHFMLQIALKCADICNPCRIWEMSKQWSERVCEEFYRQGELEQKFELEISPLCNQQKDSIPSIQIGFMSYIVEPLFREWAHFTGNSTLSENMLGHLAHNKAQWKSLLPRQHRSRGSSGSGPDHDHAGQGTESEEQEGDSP
Chain of PDE2A3 (O00408 whole entry): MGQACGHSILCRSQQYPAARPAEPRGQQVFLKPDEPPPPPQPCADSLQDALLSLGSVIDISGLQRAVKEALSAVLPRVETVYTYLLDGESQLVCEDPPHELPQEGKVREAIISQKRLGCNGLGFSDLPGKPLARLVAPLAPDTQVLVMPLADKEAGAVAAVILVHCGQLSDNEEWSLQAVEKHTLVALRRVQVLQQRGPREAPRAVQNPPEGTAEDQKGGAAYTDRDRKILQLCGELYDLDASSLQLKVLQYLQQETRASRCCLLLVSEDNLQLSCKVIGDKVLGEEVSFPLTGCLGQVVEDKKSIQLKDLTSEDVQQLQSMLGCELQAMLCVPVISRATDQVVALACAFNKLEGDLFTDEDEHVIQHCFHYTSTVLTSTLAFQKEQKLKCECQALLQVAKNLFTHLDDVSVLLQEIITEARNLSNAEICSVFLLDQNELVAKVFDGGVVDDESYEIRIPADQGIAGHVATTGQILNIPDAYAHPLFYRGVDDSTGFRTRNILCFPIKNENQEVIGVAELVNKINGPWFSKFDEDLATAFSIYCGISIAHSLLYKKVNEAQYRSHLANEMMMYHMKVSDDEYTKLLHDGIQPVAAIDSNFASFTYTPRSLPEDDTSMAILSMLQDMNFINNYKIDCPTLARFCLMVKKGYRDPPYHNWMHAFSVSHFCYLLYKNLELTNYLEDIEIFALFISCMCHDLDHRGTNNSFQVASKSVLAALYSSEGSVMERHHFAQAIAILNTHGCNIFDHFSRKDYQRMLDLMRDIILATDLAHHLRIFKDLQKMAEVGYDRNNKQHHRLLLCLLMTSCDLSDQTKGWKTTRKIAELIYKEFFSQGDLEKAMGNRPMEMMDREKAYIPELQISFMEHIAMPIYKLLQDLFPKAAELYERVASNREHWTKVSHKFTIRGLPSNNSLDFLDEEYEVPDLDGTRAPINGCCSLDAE
Chain of PDE7A (Q13946 whole entry): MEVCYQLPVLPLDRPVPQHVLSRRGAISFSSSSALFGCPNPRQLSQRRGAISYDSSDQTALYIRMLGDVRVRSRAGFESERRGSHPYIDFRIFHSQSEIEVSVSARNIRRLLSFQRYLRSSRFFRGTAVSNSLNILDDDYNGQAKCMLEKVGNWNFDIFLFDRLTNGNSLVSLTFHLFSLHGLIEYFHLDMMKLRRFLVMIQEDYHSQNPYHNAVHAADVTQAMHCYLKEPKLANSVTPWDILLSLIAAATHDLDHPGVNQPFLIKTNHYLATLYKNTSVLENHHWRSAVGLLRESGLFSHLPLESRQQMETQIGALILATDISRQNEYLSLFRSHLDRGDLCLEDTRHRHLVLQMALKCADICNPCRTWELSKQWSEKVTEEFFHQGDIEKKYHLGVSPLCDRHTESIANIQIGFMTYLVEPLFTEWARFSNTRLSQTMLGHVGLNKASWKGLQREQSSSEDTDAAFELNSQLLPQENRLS
Chain of PDE4B3 (Q07343 1-721 isoform Q07343-3): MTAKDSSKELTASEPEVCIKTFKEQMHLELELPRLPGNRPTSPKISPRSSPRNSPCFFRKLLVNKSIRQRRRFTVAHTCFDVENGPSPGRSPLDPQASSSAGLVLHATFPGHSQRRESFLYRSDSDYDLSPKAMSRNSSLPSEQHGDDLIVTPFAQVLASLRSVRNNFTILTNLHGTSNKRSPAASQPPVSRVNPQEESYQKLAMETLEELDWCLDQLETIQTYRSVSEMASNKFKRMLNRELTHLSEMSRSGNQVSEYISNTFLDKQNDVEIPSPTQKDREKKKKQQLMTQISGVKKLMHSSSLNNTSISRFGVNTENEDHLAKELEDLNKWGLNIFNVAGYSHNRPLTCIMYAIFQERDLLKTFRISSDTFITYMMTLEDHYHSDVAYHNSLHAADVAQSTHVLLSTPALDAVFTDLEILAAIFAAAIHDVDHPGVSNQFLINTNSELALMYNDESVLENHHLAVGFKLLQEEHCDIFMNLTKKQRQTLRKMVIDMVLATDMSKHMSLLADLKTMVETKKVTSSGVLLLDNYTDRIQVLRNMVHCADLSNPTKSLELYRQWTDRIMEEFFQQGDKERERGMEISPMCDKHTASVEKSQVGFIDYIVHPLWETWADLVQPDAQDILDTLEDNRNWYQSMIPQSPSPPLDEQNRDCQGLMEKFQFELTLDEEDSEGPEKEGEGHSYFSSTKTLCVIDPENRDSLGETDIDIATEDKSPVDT
Chain of PDE8A1 (O60658 whole entry): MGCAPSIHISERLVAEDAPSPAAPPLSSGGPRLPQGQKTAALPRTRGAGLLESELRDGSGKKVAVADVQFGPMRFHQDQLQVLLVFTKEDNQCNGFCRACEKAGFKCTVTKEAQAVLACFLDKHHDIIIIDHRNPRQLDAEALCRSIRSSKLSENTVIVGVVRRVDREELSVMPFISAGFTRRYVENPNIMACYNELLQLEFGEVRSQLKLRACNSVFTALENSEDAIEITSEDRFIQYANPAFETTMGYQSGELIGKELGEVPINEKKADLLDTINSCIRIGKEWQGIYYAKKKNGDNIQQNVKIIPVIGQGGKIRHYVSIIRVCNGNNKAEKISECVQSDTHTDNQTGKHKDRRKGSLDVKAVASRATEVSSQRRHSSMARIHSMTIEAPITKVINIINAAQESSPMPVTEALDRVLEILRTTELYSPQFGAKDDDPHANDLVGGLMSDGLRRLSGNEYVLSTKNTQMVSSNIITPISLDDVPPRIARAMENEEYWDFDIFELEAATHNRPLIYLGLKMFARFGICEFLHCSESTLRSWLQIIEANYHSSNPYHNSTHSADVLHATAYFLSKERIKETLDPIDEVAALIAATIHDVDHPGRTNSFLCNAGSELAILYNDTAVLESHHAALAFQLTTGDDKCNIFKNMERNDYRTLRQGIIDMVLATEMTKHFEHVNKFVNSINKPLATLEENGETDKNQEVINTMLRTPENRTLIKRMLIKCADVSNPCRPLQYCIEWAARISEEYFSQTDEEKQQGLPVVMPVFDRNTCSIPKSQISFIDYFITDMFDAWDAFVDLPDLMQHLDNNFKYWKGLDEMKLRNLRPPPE
Chain of PDE6C (P51160 whole entry): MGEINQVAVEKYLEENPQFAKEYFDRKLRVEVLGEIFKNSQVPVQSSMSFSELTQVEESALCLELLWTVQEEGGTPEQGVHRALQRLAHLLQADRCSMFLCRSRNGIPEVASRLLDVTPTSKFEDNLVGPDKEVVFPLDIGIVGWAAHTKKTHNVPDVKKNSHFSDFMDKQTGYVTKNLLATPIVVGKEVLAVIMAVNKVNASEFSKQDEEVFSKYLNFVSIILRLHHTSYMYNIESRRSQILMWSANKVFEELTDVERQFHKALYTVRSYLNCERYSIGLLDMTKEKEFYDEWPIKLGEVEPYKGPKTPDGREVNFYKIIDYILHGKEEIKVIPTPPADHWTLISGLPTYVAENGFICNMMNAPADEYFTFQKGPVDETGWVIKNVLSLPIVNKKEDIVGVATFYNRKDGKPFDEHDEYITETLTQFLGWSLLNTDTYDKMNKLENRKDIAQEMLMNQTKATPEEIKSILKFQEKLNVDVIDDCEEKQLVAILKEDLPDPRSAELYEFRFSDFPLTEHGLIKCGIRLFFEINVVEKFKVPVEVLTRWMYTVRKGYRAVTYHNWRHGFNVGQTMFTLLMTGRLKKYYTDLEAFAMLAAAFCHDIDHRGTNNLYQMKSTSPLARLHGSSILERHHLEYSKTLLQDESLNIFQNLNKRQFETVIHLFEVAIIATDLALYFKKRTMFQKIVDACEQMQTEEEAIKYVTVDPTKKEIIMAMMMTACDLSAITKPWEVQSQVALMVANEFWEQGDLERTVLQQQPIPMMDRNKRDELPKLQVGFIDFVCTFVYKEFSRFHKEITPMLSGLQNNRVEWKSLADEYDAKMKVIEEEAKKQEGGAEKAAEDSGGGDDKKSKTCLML
Chain of PDE4D7 (Q08499 1-748 isoform Q08499-11): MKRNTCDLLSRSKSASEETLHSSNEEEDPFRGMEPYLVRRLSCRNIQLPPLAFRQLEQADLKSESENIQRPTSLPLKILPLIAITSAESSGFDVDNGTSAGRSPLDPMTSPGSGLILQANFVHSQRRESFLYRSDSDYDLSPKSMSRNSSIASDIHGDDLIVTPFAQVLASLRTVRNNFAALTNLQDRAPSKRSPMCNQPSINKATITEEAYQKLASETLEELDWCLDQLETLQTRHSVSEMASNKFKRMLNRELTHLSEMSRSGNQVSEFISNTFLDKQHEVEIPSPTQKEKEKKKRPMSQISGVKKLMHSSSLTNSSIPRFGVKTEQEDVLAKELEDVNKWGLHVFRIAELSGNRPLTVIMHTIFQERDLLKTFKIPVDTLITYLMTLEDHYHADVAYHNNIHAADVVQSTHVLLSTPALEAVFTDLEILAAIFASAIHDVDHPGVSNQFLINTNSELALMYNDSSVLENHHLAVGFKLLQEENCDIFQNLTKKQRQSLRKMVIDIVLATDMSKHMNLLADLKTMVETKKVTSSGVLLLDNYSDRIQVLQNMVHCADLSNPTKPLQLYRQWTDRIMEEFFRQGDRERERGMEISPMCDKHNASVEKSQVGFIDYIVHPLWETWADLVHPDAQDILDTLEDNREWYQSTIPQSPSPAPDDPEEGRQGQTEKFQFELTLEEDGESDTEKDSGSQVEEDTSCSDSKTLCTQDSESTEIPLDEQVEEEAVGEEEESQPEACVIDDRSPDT

C[C@@H]1CN(Cc2ncccn2)C[C@H]1c1cn2c(C3CCOCC3)ncc2c(=O)[nH]1 [IMR-687]
IC50 [1]: 88.4 µM
IC50 [2]: 8.48 µM
IC50 [3]: 12.2 µM
IC50 [4]: > 100 µM
IC50 [5]: > 100 µM
IC50 [6]: > 100 µM
IC50 [7]: > 100 µM
IC50 [8]: > 100 µM
IC50 [9]: > 100 µM
IC50 [10]: > 100 µM
IC50 [11]: > 100 µM
IC50 [12]: > 100 µM
IC50 [13]: > 100 µM
IC50 [14]: > 100 µM
IC50 [15]: 81.9 µM
IC50 [16]: > 100 µM
IC50 [17]: > 100 µM
IC50 [18]: > 100 µM
IC50 [19]: > 100 µM
IC50 [20]: > 100 µM
IC50 [21]: > 100 µM
IC50 [22]: 0.01 µM
IC50 [23]: > 100 µM
IC50 [24]: > 100 µM
cGMP induction [25]: induced cGMP in a dosedependent manner
HbF induction (ELISA) [26]: dose-dependently induced more HbF than either BAY73-6691 or BAY 41-2271
HbF induction relative to a dose of HU that demonstrated cytotoxicity ([26]; 10 μM IMR-687): 4.6 times
WBC lower than vehicle ([27]; 30 mg/kg): 36%
increase in Hb ([27]; 30 mg/kg): 1.5 g/dL
increase in hematocrit ([27]; 30 mg/kg): 10%
increase in mature RBC ([27]; 30 mg/kg): 27%
increase in plasma nitrite levels ([27]; 30 mg/kg): ~2.5 fold
reduction in reticulocyte counts ([27]; 30 mg/kg): 36%
reduction of MPO levels ([27]; 30 mg/kg): 2.3 fold
reduction of plasma bilirubin and LDH vs vehicle treated SS mice ([27]; 30 mg/kg): over 2 fold
reduction of plasma free Hb levels ([27]; 30 mg/kg): over 55%
lung MPO levels ([27]; 30 mg/kg, HbSS-Townes vehicle 3.1 mU/L, P<0.0001): 1.3 mU/L
reduction of lung arginase vs vehicle ([27]; 30 mg/kg, P<0.0001): 25%
plasma bilirubin ([27]; 30 mg/kg, P<0.01): 4.7 mg/dL
LDH activity ([27]; 30 mg/kg, P<0.05): 102 AU
plasma nitrite levels ([27]; 30 mg/kg, untreated SS mice 0.56 mg/mL, P<0.05): 1.39 mg/mL
WBC count ([27]; 30 mg/kg, vehicle 38.2×10^9/L, P<0.05): 2.41e+10 L⁻¹
decrease in sickled RBC vs vehicle ([27]; 30 mg/kg/day): 2 fold
increase in the percent of HbF+ F-cells vs vehicle ([27]; 30 mg/kg/day): greater than 3 fold
percent of HbF+ F-cells ([27]; 30 mg/kg/day, vehicle 8.4%): 27.3%
percent sickled RBC ([27]; 30 mg/kg/day, vehicle 56.3%): 24.4%
microvascular stasis ([28]; 10 mg/kg/day for ten days, 1 h in normoxia, vehicle 33%, P<0.05): 20%
microvascular stasis ([28]; 10 mg/kg/day for ten days, 4 h in normoxia, vehicle 16%, ns): 14%
microvascular stasis ([28]; 30 mg/kg/day for ten days, 4 h in normoxia, vehicle 16%, P<0.01): 7%
percentage of F-cells (HbF positive) ([29]; DMSO control 13.3%): 21.9%
intensity of HbF staining (MFI) ([29]; control 6073±1217): 7813±1374
brain exposure levels lower than PF-04447943 ([30]; C57Bl/6J mice, 10 mg/kg/day for five days): 5 fold
Kp at 5 days ([30]; C57Bl/6J, mouse, brain/plasma, 10 mg/kg/day): 0.07
peripheral WBC counts ([31]; normal rats, up to 6 months, super-physiological doses): did not result in any reduction in peripheral WBC counts
myelotoxicity, histological examination of bone marrow smears ([31]; rats): did not demonstrate any myelotoxicity
myelotoxicity, histological examination of bone marrow smears ([32]; data not shown): did not demonstrate any myelotoxicity
peripheral WBC counts ([32]; up to 9 months, oral daily 10, 25, or 50 mg/kg): did not result in any reduction in peripheral WBC counts
genotoxicity [33]: not genotoxic
